What is called IC50 is the concentration at which inhibition is half-maximal.

The structures appear in SMILES notation. Values after ≈ are worked out from the molar mass of the structure shown. Active and inactive are the calls of the source. The rule behind the calls is not given here.

This passage reports Activity and IC50 results from ChEMBL document CHEMBL3259545, “Novel pyrrolobenzoxaboroles: design, synthesis, and biological evaluation against Trypanosoma brucei” (Eur J Med Chem, 2014).

Assay [1] deals with Trypanosoma brucei brucei. In words: Trypanocidal activity against bloodstream stage of Trypanosoma brucei brucei infected in acute BALB/c mouse assessed as extension of animal survival at 50 mg/kg, ip bid administered for 5 days initiated 24 hrs post infection. Type of assay: functional, organism-based. Also noted: dose 50 mg/kg. Put shortly: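 Female BALB/c mice infected i.p. with 600 T. b. brucei 221 parasites. Starting 24 h after infection, compounds were given i.p. at 50 mg/kg twice daily for 5 days, in 5% ethanol/45% water/50% PEG400. Untreated mice served as controls. Parasitemia was checked by trypan-blue-stained tail-vein blood smears every other day for ten days, then weekly, with survival followed to day 30.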

For assay [2], the system named is Trypanosoma brucei brucei. The assay can be described thus: Antitrypanosomal activity against Trypanosoma brucei brucei 427 after 72 hrs by alamar blue assay. In kind it is functional, organism-based. Conditions: Trypanosoma brucei, 427, 72 h. Put shortly: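 Bloodstream T. b. brucei 427 kept in log phase in HMI-9 with 10% FBS, 10% Serum Plus and penicillin/streptomycin, subcultured every 2–3 days. Final density 1.0 × 10⁵/mL with 0.4% DMSO, exposed to serially diluted compounds for 72 h at 37 °C, 5% CO₂. Resazurin added for another 2–4 h, fluorescence read at ex 544/em 590 nm. IC50 from sigmoidal fits of triplicate points.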
On the technique in general: The colour change of resazurin is a common sign of viable cells or microbes.

The subject of another assay is L929. The assay can be described thus: Cytotoxicity against mouse L929 cells assessed as cell viability after 72 hrs by alamar blue assay. In kind it is cell-based. Conditions: L929, 72 h. Put shortly: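 L929 mouse fibroblasts grown in DMEM with 10% FBS and 1% penicillin/streptomycin, kept sub-confluent. Seeded from a 1 × 10⁴/mL suspension, attached overnight, then medium renewed and DMSO-diluted compounds added. Incubated 72 h at 37 °C, 5% CO₂. Resazurin added for another 3–4 h, fluorescence read at ex 544/em 590 nm.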

`O=C(c1ccc(O)cc1)c1ccn(-c2ccc3c(c2)B(O)OC3)c1`: the outcome in assay [1] was Active. Further, the IC50 is 0.06 µg/mL (≈ 0.188 µM) in assay [2] and > 10 µg/mL in the assay on L929.
